# Test results as given in ChEMBL document CHEMBL1629641, “An important site in PBP2x of penicillin-resistant clinical isolates of Streptococcus pneumoniae: mutational analysis of Thr338” (2009).
# Columns and labels:
# Conditions in all cases: R6, 48 h
# [1] = tested on: Streptococcus pneumoniae; test: Antimicrobial activity against Streptococcus pneumoniae R6 harboring PBP2x T338G mutant gene after 48 hrs by agar dilution method; assay type: functional
# Method in brief: (§1)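 Agar dilution on blood agar plates (D-agar with 3% defibrinated sheep blood), natural atmosphere, inoculated with cells from exponentially growing cultures in C-medium with 0.2% yeast extract grown at 37°C without aeration; narrow range of antibiotic concentrations to detect subtle susceptibility differences; MIC read after 48 h at 37°C.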
# [2] = tested on: Streptococcus pneumoniae; test: Antimicrobial activity against streptomycin-resistant Streptococcus pneumoniae R6 harboring PBP2x T338G mutant gene and Janus disruption at PBP1a after 48 hrs by agar dilution method; assay type: functional; method in brief: as §1
# [3] = tested on: Streptococcus pneumoniae; test: Antimicrobial activity against Streptococcus pneumoniae R6 harboring PBP2x T338A mutant gene, disruption at PBP1a and aad9 disruption in CiaR gene after 48 hrs by agar dilution method; assay type: functional; method in brief: as §1
# [4] = tested on: Streptococcus pneumoniae; test: Antimicrobial activity against streptomycin-resistant Streptococcus pneumoniae R6 harboring PBP2x T338G and PBP1a2349 mutant gene after 48 hrs by agar dilution method; assay type: functional; method in brief: as §1
# [5] = tested on: Streptococcus pneumoniae; test: Antimicrobial activity against Streptococcus pneumoniae R6 harboring wild type PBP2x, disruption in PBP1a and aad9 disruption in CiaR gene after 48 hrs by agar dilution method; assay type: functional; method in brief: as §1
# [6] = tested on: Streptococcus pneumoniae; test: Antimicrobial activity against Streptococcus pneumoniae R6 harboring PBP2x2349 and PBP1a2349 mutant gene after 48 hrs by agar dilution method; assay type: functional; method in brief: as §1
# [7] = tested on: Streptococcus pneumoniae; test: Antimicrobial activity against Streptococcus pneumoniae R6 harboring PBP2x T338P mutant gene after 48 hrs by agar dilution method; assay type: functional; method in brief: as §1
# [8] = tested on: Streptococcus pneumoniae; test: Antimicrobial activity against Streptococcus pneumoniae R6 harboring PBP2x T338G mutant gene, disruption at PBP1a and aad9 disruption in CiaR gene after 48 hrs by agar dilution method; assay type: functional; method in brief: as §1
# [9] = tested on: Streptococcus pneumoniae; test: Antimicrobial activity against Streptococcus pneumoniae R6 harboring PBP2x T338A mutant gene after 48 hrs by agar dilution method; assay type: functional; method in brief: as §1
# [10] = tested on: Streptococcus pneumoniae; test: Antimicrobial activity against Streptococcus pneumoniae R6 harboring PBP2x T338P mutant gene, disruption at PBP1a and aad9 disruption in CiaR gene after 48 hrs by agar dilution method; assay type: functional; method in brief: as §1
# [11] = tested on: Streptococcus pneumoniae; test: Antimicrobial activity against streptomycin- resistant Streptococcus pneumoniae R6 harboring PBP2x2349 mutant gene and Janus disruption at PBP1a after 48 hrs by agar dilution method; assay type: functional; method in brief: as §1
# [12] = tested on: Streptococcus pneumoniae; test: Antimicrobial activity against Streptococcus pneumoniae R6 harboring PBP2x2349 mutant gene after 48 hrs by agar dilution method; assay type: functional; method in brief: as §1
# [13] = tested on: Streptococcus pneumoniae; test: Antimicrobial activity against Streptococcus pneumoniae R6 after 48 hrs by agar dilution method; assay type: functional; method in brief: as §1
# [14] = tested on: Streptococcus pneumoniae; test: Antimicrobial activity against Streptococcus pneumoniae R6 harboring PBP2x T338G mutant gene, disruption at PBP1a and aad9 disruption in CiaR gene after 48 hrs by agar dilution method
Structure (SMILES),MIC [1] [µg/mL],MIC [2] [µg/mL],MIC [3] [µg/mL],MIC [4] [µg/mL],MIC [5] [µg/mL],MIC [6] [µg/mL],MIC [7] [µg/mL],MIC [8] [µg/mL],MIC [9] [µg/mL],MIC [10] [µg/mL],MIC [11] [µg/mL],MIC [12] [µg/mL],MIC [13] [µg/mL],MIC [14] [µg/mL]
CO/N=C(\C(=O)N[C@@H]1C(=O)N2C(C(=O)O)=C(COC(C)=O)CS[C@H]12)c1csc(N)n1 [CEFOTAXIME],0.045,0.03,0.045,0.03,0.025,1,0.04,0.055,0.035,0.045,0.2,0.3,0.02,
Cc1onc(-c2ccccc2)c1C(=O)N[C@@H]1C(=O)N2[C@@H]1SC(C)(C)[C@@H]2C(=O)O [OXACILLIN],0.25,0.21,0.2,0.16,0.08,0.85,0.23,0.25,0.18,0.24,0.95,1,0.08,
CC1(C)S[C@@H]2[C@H](NC(=O)Cc3ccccc3)C(=O)N2[C@H]1C(=O)O [PENICILLIN G],0.03,0.02,0.04,0.02,0.02,0.035,0.03,0.025,0.03,,0.04,0.04,0.02,0.025
CCN1CCN(C(=O)N[C@@H](C(=O)N[C@@H]2C(=O)N3[C@@H]2SC(C)(C)[C@@H]3C(=O)O)c2ccccc2)C(=O)C1=O [PIPERACILLIN],0.1,0.09,0.11,0.06,0.06,0.11,0.06,0.08,0.09,0.06,0.12,0.12,0.04,
